Measured values as given in ChEMBL document CHEMBL4627348, “Synthesis of (1,3,4-thiadiazol-2-yl)-acrylamide derivatives as potential antitumor agents against acute leukemia cells” (Bioorg Med Chem Lett, 2020).
Active and inactive are the calls of the source. No cut-off for these calls is given here.

How the values were obtained:
[1] = Cytotoxicity against HEK293T cells assessed as growth inhibition at 20 uM after 48 hrs by CCK8 assay relative to control; type: cell-based, HEK-293T; settings: human, HEK293T cells; read-out: GI
In short: (§1)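 Single-dose screen at 20 μM in RS4;11 (human ALL), HL-60 (human promyelocytic leukemia) and HEK293T (normal-cell model). Cells exposed 48 h, viability read by CCK-8, growth inhibition ratio expressed relative to control.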

HL-60 = test: Antiproliferative activity against human HL60 cells assessed as growth inhibition at 20 uM after 48 hrs by CCK-8 assay relative to control; type: functional; settings: for inhibition of growth at 20 µM: HL-60, 48 h, read-out: GI; in short: as §1
RS4-11 [2] = test: Antiproliferative activity against human RS4:11 cells assessed as growth inhibition at 20 uM after 48 hrs by CCK-8 assay relative to control; type: functional; settings: for inhibition of growth at 20 µM: RS4-11, 48 h, read-out: GI; in short: as §1
HEK-293T = test: Cytotoxicity against human HEK293T cells assessed as growth inhibition after 48 hrs by CCK8 assay; type: cell-based
RS4-11 [3] = test: Antiproliferative activity against human RS4:11 cells assessed as growth inhibition after 48 hrs by CCK-8 assay; type: functional, cell-based; settings: RS4-11, 48 h

IC50 (RS4-11 [3]) | SMILES | inhibition at 48 h, 20 µM [1] | inhibition of growth at 20 µM (HL-60) | growth inhibition (GI) (RS4-11 [2]) | inhibition of growth at 20 µM (RS4-11 [2]) | IC50 (HEK-293T) | growth inhibition (GI) (HL-60)
– | N#C/C(=C\c1cccc(OS(=O)(=O)c2cccs2)c1)C(=O)Nc1nnc(-c2cccs2)s1 | 50% | 30% | inactive | – | – | –
– | N#C/C(=C\c1ccccc1OS(=O)(=O)c1ccc([N+](=O)[O-])cc1)C(=O)Nc1nnc(-c2cccs2)s1 | 33% | 23% | – | 40% | – | –
– | N#C/C(=C\c1ccccc1OS(=O)(=O)c1ccc(Cl)cc1)C(=O)Nc1nnc(Cc2ccc(F)cc2)s1 | 6% | 20% | – | 68% | – | –
– | N#C/C(=C\c1ccccc1OS(=O)(=O)c1ccc(F)cc1)C(=O)Nc1nnc(Cc2cccc3ccccc23)s1 | 15% | 12% | – | 68% | – | –
– | N#C/C(=C\c1ccccc1OS(=O)(=O)c1ccc(Cl)cc1)C(=O)Nc1nnc(Cc2ccccc2)s1 | 25% | 26% | – | 73% | – | –
– | Cc1ccc(Cc2nnc(NC(=O)/C(C#N)=C/c3ccccc3OS(=O)(=O)c3ccc([N+](=O)[O-])cc3)s2)cc1 | 9% | 17% | – | 64% | – | –
– | Cc1ccc(S(=O)(=O)Oc2cccc(/C=C(\C#N)C(=O)Nc3nnc(-c4ccccc4Cl)s3)c2)cc1 | 55% | 67% | – | 44% | – | –
– | N#C/C(=C\c1ccccc1OS(=O)(=O)c1ccc(Cl)cc1)C(=O)Nc1nnc(Cc2cccc3ccccc23)s1 | 16% | 15% | – | 68% | – | –
– | COc1ccc(Cc2nnc(NC(=O)/C(C#N)=C/c3ccccc3OS(=O)(=O)c3ccc(C)cc3)s2)cc1 | 21% | 25% | – | 70% | – | –
– | N#C/C(=C\c1ccccc1OS(=O)(=O)c1ccc([N+](=O)[O-])cc1)C(=O)Nc1nnc(Cc2cccc3ccccc23)s1 | 25% | 18% | – | 58% | – | –
– | Cc1ccc(S(=O)(=O)Oc2ccccc2/C=C(\C#N)C(=O)Nc2nnc(Cc3cccc(F)c3)s2)cc1 | 9% | 11% | – | 56% | – | –
– | N#C/C(=C\c1ccccc1OS(=O)(=O)c1ccc(OC(F)(F)F)cc1)C(=O)Nc1nnc(-c2cccs2)s1 | 42% | 48% | – | 39% | – | –
– | N#C/C(=C\c1ccccc1OS(=O)(=O)c1ccc([N+](=O)[O-])cc1)C(=O)Nc1nnc(Cc2ccc(F)cc2)s1 | 8% | 18% | – | 55% | – | –
– | N#C/C(=C\c1ccccc1OS(=O)(=O)c1ccc(F)cc1)C(=O)Nc1nnc(Cc2ccc(Cl)cc2)s1 | 14% | 20% | – | 64% | – | –
– | COc1ccc(Cc2nnc(NC(=O)/C(C#N)=C/c3ccccc3OS(=O)(=O)c3ccc(F)cc3)s2)cc1 | 6% | 25% | – | 80% | – | –
– | N#C/C(=C\c1ccccc1OS(=O)(=O)c1ccc(F)cc1)C(=O)Nc1nnc(Cc2cccc(F)c2)s1 | 17% | 22% | – | 72% | – | –
4.02 µM | COc1ccc(Cc2nnc(NC(=O)/C(C#N)=C/c3ccccc3OS(=O)(=O)c3ccc(Cl)cc3)s2)cc1 | 34% | – | – | 79% | > 50 µM | –
– | Cc1ccc(Cc2nnc(NC(=O)/C(C#N)=C/c3ccccc3OS(=O)(=O)c3ccc(C)cc3)s2)cc1 | 22% | 17% | – | 66% | – | –
– | N#C/C(=C\c1ccccc1OS(=O)(=O)c1ccc(Cl)cc1)C(=O)Nc1nnc(-c2cccs2)s1 | 46% | 17% | – | 22% | – | –
– | COc1ccc(Cc2nnc(NC(=O)/C(C#N)=C/c3ccccc3OS(=O)(=O)c3ccccc3[N+](=O)[O-])s2)cc1 | 18% | 25% | – | 68% | – | –
– | Cc1ccc(S(=O)(=O)Oc2ccccc2/C=C(\C#N)C(=O)Nc2nnc(Cc3ccc(F)cc3)s2)cc1 | 16% | – | – | 72% | – | inactive
– | Cc1ccc(S(=O)(=O)Oc2ccccc2/C=C(\C#N)C(=O)Nc2nnc(Cc3ccc(Cl)cc3)s2)cc1 | 20% | 15% | – | 69% | – | –
